Results published in ChEMBL document CHEMBL1127039, “Nonpeptide angiotensin II antagonists derived from 4H-1,2,4-triazoles and 3H-imidazo[1,2-b][1,2,4]triazoles” (J Med Chem, 1993).
Activity calls are given as the source filed them. The rule behind the calls is not given here.

Assays:
Rattus norvegicus [1] = assay: Peak inhibition of A II pressor response in conscious normotensive rats after intravenous administration of 3 mg/kg of drug (2 animals treated); type: functional
Method in brief: (§1)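 Male Sprague-Dawley rats (300–400 g) catheterized under methohexital, recovered overnight, conscious. Compound given iv (saline or NaHCO3/saline/water vehicle) or po, with food withheld for oral dosing. AII 0.1 μg/kg iv bolus given at -45, -30 and -15 min, then at 5–60 min and every 30 min afterwards. Peak percent inhibition of the AII ΔMAP response, averaged over at least two rats.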

Rattus norvegicus [2] = assay: Peak inhibition of A II pressor response in conscious normotensive rats after peroral administration of 3 mg/kg of drug (3 animals treated); type: functional; details: route oral; method in brief: as §1
Rattus norvegicus [3] = assay: Time from onset of action until significant (i.e., >= 30%) inhibition of pressor response no longer observed (3 mg/kg intravenous route).; type: functional
Method in brief: (§2)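 Same conscious-rat AII challenge protocol: AII 0.1 μg/kg iv boluses repeated after iv or po dosing, ΔMAP recorded. Duration is the time from onset until inhibition falls below 30% and stays below 30% for two further AII challenges. Averaged over at least two rats.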

Rattus norvegicus [4] = assay: Time from onset of action until significant (i.e., >= 30%) inhibition of pressor response no longer observed (3 mg/kg peroral route); type: functional; method in brief: as §2
[5] = target: T1, Type-1 angiotensin II receptor (Oryctolagus cuniculus, UniProt P34976); assay: Displacement of [125I]-Sar1-Ile8-A II at the rabbit aorta angiotensin II receptor, type 1; type: tissue-based
T1 sequence (P34976 whole entry): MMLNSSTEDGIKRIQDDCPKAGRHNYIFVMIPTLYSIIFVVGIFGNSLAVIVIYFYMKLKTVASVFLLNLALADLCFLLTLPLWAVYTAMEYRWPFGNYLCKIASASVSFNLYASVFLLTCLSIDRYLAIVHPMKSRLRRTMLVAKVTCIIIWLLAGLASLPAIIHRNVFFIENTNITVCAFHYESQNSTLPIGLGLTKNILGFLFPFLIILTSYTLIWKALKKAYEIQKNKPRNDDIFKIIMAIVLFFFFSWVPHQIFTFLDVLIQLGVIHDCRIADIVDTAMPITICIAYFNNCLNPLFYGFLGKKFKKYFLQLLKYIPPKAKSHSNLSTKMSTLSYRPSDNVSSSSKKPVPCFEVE
Method in brief: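 Rabbit aorta membranes in 50 mM Tris-HCl pH 7.4, 5 mM MgCl2, 0.2 mg/mL bacitracin; 0.2% BSA only in original version. Nonspecific binding with 1 μM unlabeled Sar1Ile8-AII. Filtration, gamma counting. Duplicate tubes, five concentrations; IC50 from nonlinear regression of displacement curves, sometimes averaged over separate assays.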

Rattus norvegicus [6] = assay: Peak inhibition of A II pressor response in conscious normotensive rats after peroral administration of 30 mg/kg of drug; type: functional; details: route oral; method in brief: as §1
Rattus norvegicus [7] = assay: Time from onset of action until significant (i.e., >= 30%) inhibition of pressor response no longer observed (30 mg/kg peroral route).; type: functional; method in brief: as §2
Rattus norvegicus [8] = assay: Peak inhibition of A II pressor response in conscious normotensive rats after intravenous administration of 3 mg/kg of drug (4 animals treated); type: functional; method in brief: as §1
Rattus norvegicus [9] = assay: Time from onset of action until significant (i.e., >= 30%) inhibition of pressor response no longer observed (3 mg/kg intravenous route); type: functional; method in brief: as §2
Rattus norvegicus [10] = assay: Time from onset of action until significant (i.e., >= 30%) inhibition of pressor response no longer observed (10 mg/kg intravenous route).; type: functional; method in brief: as §2
Rattus norvegicus [11] = assay: Peak inhibition of A II pressor response in conscious normotensive rats after intravenous administration of 10 mg/kg of drug (3 animals treated); type: functional; method in brief: as §1
Rattus norvegicus [12] = species on record: Rattus norvegicus; assay: In vitro antagonistic activity by displacement of [125I]-Sar1-Ile8-A II at the rat adrenal cortical […] AT1 receptor; type: functional
Rattus norvegicus [13] = assay: Peak inhibition of A II pressor response in conscious normotensive rats after peroral administration of 0.3 mg/kg of drug (2 animals treated); type: functional; details: route oral; method in brief: as §1
Rattus norvegicus [14] = assay: Peak inhibition of A II pressor response in conscious normotensive rats after peroral administration of 3 mg/kg of drug (4 animals treated); type: functional; details: route oral; method in brief: as §1
Rattus norvegicus [15] = assay: Time from onset of action until significant (i.e., >= 30%) inhibition of pressor response no longer observed (0.3 mg/kg intravenous route); type: functional; method in brief: as §2
Rattus norvegicus [16] = assay: Time from onset of action until significant (i.e., >= 30%) inhibition of pressor response no longer observed (0.3 mg/kg peroral route).; type: functional; method in brief: as §2
Rattus norvegicus [17] = assay: Peak inhibition of A II pressor response in conscious normotensive rats after intravenous administration of 0.3 mg/kg of drug (4 animals treated); type: functional; method in brief: as §1
Rattus norvegicus [18] = assay: Peak inhibition of A II pressor response in conscious normotensive rats after intravenous administration of 1 mg/Kg of drug (2 animals treated); type: functional; method in brief: as §1
Rattus norvegicus [19] = assay: Time from onset of action until significant (i.e., >= 30%) inhibition of pressor response no longer observed (1 mg/Kg intravenous route).; type: functional; method in brief: as §2
Rattus norvegicus [20] = assay: Peak inhibition of A II pressor response in conscious normotensive rats after peroral administration of 3 mg/kg of drug (results shown for 3 out of 4 animals); type: functional; details: route oral; method in brief: as §1
Rattus norvegicus [21] = assay: Peak inhibition of A II pressor response in conscious normotensive rats after intravenous administration of 0.3 mg/kg of drug (2 animals treated); type: functional; method in brief: as §1
Rattus norvegicus [22] = assay: Time from onset of action until significant (i.e., >= 30%) inhibition of pressor response no longer observed (0.3 mg/kg peroral route); Not active; type: functional, organism-based; method in brief: as §2
Rattus norvegicus [23] = assay: Peak inhibition of A II pressor response in conscious normotensive rats after peroral administration of 1 mg/kg of drug (2 animals treated); type: functional; details: route oral; method in brief: as §1
Rattus norvegicus [24] = assay: Time from onset of action until significant (i.e., >= 30%) inhibition of pressor response no longer observed (1 mg/kg peroral route); type: functional; method in brief: as §2
Rattus norvegicus [25] = assay: Peak inhibition of A II pressor response in conscious normotensive rats after peroral administration of 0.3 mg/kg of drug (2 animals treated); Not active; type: functional, organism-based; design: dose 0.3 mg/kg; method in brief: as §1
Rattus norvegicus [26] = assay: Time from onset of action until significant (i.e., >= 30%) inhibition of pressor response no longer observed (0.3 mg/kg peroral route)); Not active; type: functional, organism-based; method in brief: as §2
Rattus norvegicus [27] = assay: Time from onset of action until significant (i.e., >= 30%) inhibition of pressor response no longer observed (1 mg/kg intravenous route); type: functional; method in brief: as §2
Rattus norvegicus [28] = assay: Peak inhibition of A II pressor response in conscious normotensive rats after intravenous administration of 1 mg/kg of drug (2 animals treated); type: functional; method in brief: as §1

CCCCc1nnc(SCc2ccc(Cl)cc2)n1Cc1ccc(-c2ccccc2-c2nn[nH]n2)cc1
inhibition in vivo at 3 mg/kg (Rattus norvegicus [1]): 62%
inhibition in vivo at 3 mg/kg (Rattus norvegicus [2]): 50%
Duration (Rattus norvegicus [3]): 1 h
Duration (Rattus norvegicus [4]): 1.5 h

CCCCc1nnc(SCc2ccccc2)n1Cc1ccc(NC(=O)c2ccccc2C(=O)O)cc1
IC50 [5]: 15 nM
inhibition in vivo at 30 mg/kg (Rattus norvegicus [6]): 33%
Duration (Rattus norvegicus [7]): 0.4 h

CCCCc1nnc(SCc2ccc([N+](=O)[O-])cc2)n1Cc1ccc(-c2ccccc2-c2nn[nH]n2)cc1
IC50 [5]: 6.6 nM
inhibition in vivo at 3 mg/kg (Rattus norvegicus [8]): 65%
Duration (Rattus norvegicus [9]): 1.4 h

CCCCc1nnc(SCC(=O)OC)n1Cc1ccc(-c2ccccc2C(=O)O)cc1
IC50 [5]: 540 nM
Duration (Rattus norvegicus [10]): 0.9 h
inhibition in vivo at 10 mg/kg (Rattus norvegicus [11]): 93%

CCCCc1nc(Cl)c(CO)n1Cc1ccc(-c2ccccc2-c2nnn[nH]2)cc1 [LOSARTAN]
IC50 (Rattus norvegicus [12]): 19 nM
inhibition in vivo at 0.3 mg/kg (Rattus norvegicus [13]): 36%
inhibition in vivo at 3 mg/kg (Rattus norvegicus [14]): 94%
Duration (Rattus norvegicus [15]): 5.5 h
Duration (Rattus norvegicus [16]): >3.5 h
Duration (Rattus norvegicus [4]): >4.5 h
inhibition in vivo at 0.3 mg/kg (Rattus norvegicus [17]): 52%

CCCCc1nnc([S+]([O-])Cc2ccc(Cl)cc2)n1Cc1ccc(-c2ccccc2-c2nn[nH]n2)cc1 (stereo not drawn)
IC50 [5]: 11 nM
Inhibition (Rattus norvegicus [18]): 42%
Duration (Rattus norvegicus [19]): 0.1 h

CCCCc1nnc(SCc2ccccc2C(=O)O)n1Cc1ccc(-c2ccccc2-c2nn[nH]n2)cc1
IC50 [5]: 1.5 nM
inhibition in vivo at 0.3 mg/kg (Rattus norvegicus [13]): 0%
inhibition in vivo at 3 mg/kg (Rattus norvegicus [20]): 54%
Duration (Rattus norvegicus [15]): 5.5 h
Duration (Rattus norvegicus [4]): >6 h
inhibition in vivo at 0.3 mg/kg (Rattus norvegicus [21]): 100%
Duration (Rattus norvegicus [22]): inactive

CCCCc1nc(Cl)c(C(=O)O)n1Cc1ccc(-c2ccccc2-c2nn[nH]n2)cc1 [CARBOXYLIC ACID METABOLITE]
inhibition in vivo at 0.3 mg/kg (Rattus norvegicus [13]): 63%
inhibition in vivo at 1 mg/kg (Rattus norvegicus [23]): 72%
Duration (Rattus norvegicus [15]): >29 h
Duration (Rattus norvegicus [16]): 2.8 h
Duration (Rattus norvegicus [24]): >7 h
inhibition in vivo at 0.3 mg/kg (Rattus norvegicus [21]): 100%

CCCCc1nnc(SCc2ccccc2C(=O)O)n1Cc1ccc(NC(=O)c2ccccc2C(=O)O)cc1
IC50 [5]: 3.3 nM
inhibition (Rattus norvegicus [25]): inactive
Duration (Rattus norvegicus [15]): 0.9 h
Duration (Rattus norvegicus [26]): inactive
Duration (Rattus norvegicus [27]): 1.4 h
inhibition in vivo at 0.3 mg/kg (Rattus norvegicus [17]): 74%
inhibition in vivo at 1 mg/kg (Rattus norvegicus [28]): 100%
